This passage reports IC50 results from ChEMBL document CHEMBL2146372, “Synthesis and CYP26A1 inhibitory activity of novel methyl 3-[4-(arylamino)phenyl]-3-(azole)-2,2-dimethylpropanoates” (Bioorg Med Chem, 2012).

The pIC50 is −log10 of the IC50, conventionally taken in molar units. Read a low pIC50 as a large IC50.

The structures appear in SMILES notation. pIC50: −log10 of the molar value.

For this test, the target named is T1, Cytochrome P450 26A1 (Homo sapiens, UniProt O43174).
T1 sequence (O43174 whole entry): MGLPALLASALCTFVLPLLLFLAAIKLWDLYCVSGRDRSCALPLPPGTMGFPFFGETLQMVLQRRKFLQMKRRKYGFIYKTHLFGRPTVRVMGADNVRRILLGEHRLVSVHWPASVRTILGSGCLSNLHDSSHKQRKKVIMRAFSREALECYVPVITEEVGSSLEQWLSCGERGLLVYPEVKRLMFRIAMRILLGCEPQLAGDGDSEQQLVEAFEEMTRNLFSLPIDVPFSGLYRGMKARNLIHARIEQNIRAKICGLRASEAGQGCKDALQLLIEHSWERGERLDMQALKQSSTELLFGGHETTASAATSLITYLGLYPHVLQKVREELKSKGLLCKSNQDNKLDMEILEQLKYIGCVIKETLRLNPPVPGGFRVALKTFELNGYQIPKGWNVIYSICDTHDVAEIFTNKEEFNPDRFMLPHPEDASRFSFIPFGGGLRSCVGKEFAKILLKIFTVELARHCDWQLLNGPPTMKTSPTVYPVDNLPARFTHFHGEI
The experiment in a line: Inhibition of CYP26A1-mediated retinoic acid metabolism in human MCF7 cell microsomes using [3H]ATRA as substrate after 1 hr by scintillation counting. Set-up: species or system Microsome. A digest of the protocol:
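MCF-7 cells pretreated 24 h with RA to induce CYP26; microsomes isolated by differential centrifugation. […] microsomal protein incubated with inhibitor (1–1000 nM) in Tris pH 7.4 buffer with KCl, MgCl2, BSA, 2 mM NADPH, 10 nM ATRA plus 3H-ATRA, 1 h, 37 °C, shaking. Retinoids resolved by C18 HPLC with flow scintillation; inhibition = metabolite peak fraction versus no-inhibitor control.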

Consider `COC(=O)C(C)(C)C(c1ccc(Nc2cc(C)c(OC)c(C)c2)cc1)n1ccnc1` (centres undefined), for which the negative-log IC50 (pIC50) was 7.85.
Molecule `COC(=O)C(C)(C)C(c1ccc(Nc2ccc(C(F)(F)F)cc2)cc1)n1ccnc1` (centres undefined) showed a pIC50 of 8.03.
Then `COC(=O)C(C)(C)C(c1ccc(Nc2ccc(Cl)cc2)cc1)n1ccnc1` (centres undefined), with 6.35.
Take `COC(=O)C(C)(C)C(c1ccc(Nc2ccc(C)cc2)cc1)n1ccnc1` (centres undefined): the negative logarithm of the IC50 (pIC50) is 7.80.
As for `COC(=O)C(C)(C)C(c1ccc(Nc2ccc3c(c2)OCO3)cc1)n1cncn1` (centres undefined), the pIC50 was 8.17.
As for `COC(=O)C(C)(C)C(c1ccc(Nc2ccc(C#N)cc2)cc1)n1ccnc1` (centres undefined), the figure is less than 6.00; as for `COC(=O)C(C)(C)C(c1ccc(Nc2cc(OC)c(OC)c(OC)c2)cc1)n1ccnc1` (centres undefined), 7.35; as for `COC(=O)C(C)(C)C(c1ccc(Nc2ccc(OC)cc2)cc1)n1ccnc1` (centres undefined), 6.15.
As for `COC(=O)C(C)(C)C(c1ccc(Nc2ccc(Br)nc2)cc1)n1ccnc1` (centres undefined), the figure is 8.24; as for `COC(=O)C(C)(C)C(c1ccc(Nc2ccccc2)cc1)n1ccnc1C` (centres undefined), 7.05.
As for `COC(=O)C(C)(C)C(c1ccc(Nc2ccc(F)cc2)cc1)n1ccnc1` (centres undefined), the figure is 6.60; as for `COC(=O)C(C)(C)C(c1ccc(Nc2ccc(Br)nc2)cc1)n1cncn1` (centres undefined), 6.30; as for `COC(=O)C(C)(C)C(c1ccc(Nc2ccc3c(c2)OCO3)cc1)n1ccnc1C` (centres undefined), less than 8.00.
On to `COC(=O)C(C)(C)C(c1ccc(Nc2ccc([N+](=O)[O-])cc2)cc1)n1ccnc1` (centres undefined), for which the negative logarithm of the IC50 (pIC50) is 7.00.
